From PubChem
PAFAH1B2 FP inh: PAFAH1B2 enzyme inhibitors, primary screen, biochemical, fluorescence polarization, human; Platelet-activating factor acetylhydrolase IB subunit alpha2 (Homo sapiens), P68402; recombinant PAFAH1B2, FP-rhodamine activity probe; inhibition, % at 3.39 µM; actives 1.2% (n = 340,000);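 active = inhibition above the mean of all tested compounds plus 3 SD, cut at about 24% in these data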;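 note: 0% = enzyme with DMSO and 100% = wells lacking PAFAH1B2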
RBBP9 inh: human RBBP9 inhibitors, primary screen, biochemical, fluorescence polarization, FP-Rh probe, HTS; AID 1515, 2009; Serine hydrolase RBBP9 (Homo sapiens), O75884; recombinant RBBP9; inhibition, % at 7.94 µM; actives 0.2% (n = 220,000);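 active = inhibition above the campaign mean of all tested compounds plus 3 SD, cut at about 14% in these data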;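 note: plate controls were DMSO wells with RBBP9 for no effect and wells lacking RBBP9 protein for full effect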
Target sequence (O75884 whole entry, looked up): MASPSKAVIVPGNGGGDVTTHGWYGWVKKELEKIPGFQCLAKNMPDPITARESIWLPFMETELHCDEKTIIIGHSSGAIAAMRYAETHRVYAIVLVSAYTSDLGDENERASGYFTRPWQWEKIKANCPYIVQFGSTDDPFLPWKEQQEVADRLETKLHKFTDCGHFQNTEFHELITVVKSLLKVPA
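Controls: DMSO-treated enzyme wells and wells lacking RBBP9 | Material: RBBP9 protein | Technique: Fluorescence polarization | Replication: Single well per compound, no replicates | Buffer or medium: Tris-NaCl-Pluronic buffer, pH 8.0 | Timing: 30 min compound preincubation, 45 min probe labeling, 25 °C | Read-out basis: Percent inhibition from mP, scaled between DMSO and no-protein wells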
PAFAH1B3 FP inh: PAFAH1B3 enzyme inhibitors, primary screen, biochemical, fluorescence polarization, human. Platelet-activating factor acetylhydrolase IB subunit alpha1 (Homo sapiens), Q15102. recombinant PAFAH1B3, FP-rhodamine probe. inhibition, % at 3.39 µM. actives 0.28% (n = 340,000);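 active = inhibition above the screen-wide average of all tested compounds plus 3 SD, cut at about 25% in these data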;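 note: 0% = enzyme with DMSO only and 100% = wells lacking PAFAH1B3 protein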
Target sequence (Q15102 whole entry, looked up): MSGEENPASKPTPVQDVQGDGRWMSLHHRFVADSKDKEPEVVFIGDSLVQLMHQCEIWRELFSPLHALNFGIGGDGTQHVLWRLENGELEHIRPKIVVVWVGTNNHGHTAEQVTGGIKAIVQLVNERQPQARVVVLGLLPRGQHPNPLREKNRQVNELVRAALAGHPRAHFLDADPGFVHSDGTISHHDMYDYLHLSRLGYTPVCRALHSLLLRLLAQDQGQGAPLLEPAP
PAFAH2 FP inh: PAFAH2 enzyme inhibitors, primary screen, biochemical, fluorescence polarization, human; inhibition, % at 3.39 µM; recombinant PAFAH2, FP-rhodamine activity probe; actives 0.99% (n = 340,000); AID 492956, 2010;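 active = inhibition above the mean over all tested compounds plus 3 SD, cut at about 30% in these data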;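 note: inhibitors block probe labeling of enzyme so polarization drops; 0% = enzyme with DMSO and 100% = wells lacking PAFAH2 protein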
pPAFAH FP inh: pPAFAH enzyme inhibitors, primary screen, biochemical, fluorescence polarization, human; Platelet-activating factor acetylhydrolase (Homo sapiens), Q13093; recombinant pPAFAH, FP-rhodamine probe fluorescence polarization; inhibition, % at 3.39 µM; actives 1.5% (n = 330,000); AID 463082, 2010;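 active = inhibition above the mean inhibition across the screen plus 3 SD, cut at about 25% in these data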;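 note: inhibitors block binding of the rhodamine activity-based probe so polarization drops; 0% = enzyme with DMSO and 100% = wells lacking pPAFAH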
Numbers without * were called inactive; . = no result given. Only some compounds are listed: those with a hit (about 2.7% of all), similar ones and a draw of the others.

SMILES	PAFAH1B2 FP inh	RBBP9 inh	PAFAH1B3 FP inh	PAFAH2 FP inh	pPAFAH FP inh
O=C(O)c1ccc(Cl)c(S(=O)(=O)Nc2ccc(OCc3ccccc3)cc2)c1	26*	.	8	-9	9
CCCCn1c(N)c(N(CCOC)C(=O)c2cc(S(=O)(=O)N3CCOCC3)ccc2Cl)c(=O)[nH]c1=O	2	.	-1	9	.
COc1ccc(CC(=O)OCc2csc(CC(=O)Nc3ccc(C)cc3)n2)cc1	-3	.	13	10	27*
C/C(Cc1nnn(-c2cc(C)on2)n1)=N\O	.	-6	.	.	2
COc1ccc2sc(-c3ccc(N(C)C)cc3)c(C#CC(C)(C)O)c2c1	-2	.	11	1	15
CC(=O)Nc1ccc(NC(=O)CCn2c(=O)oc3ccccc32)cc1	12	.	-1	10	26*
CCOc1ccc(S(=O)(=O)N2CCC(C(=O)N3CCOCC3)CC2)cc1Cl	0	.	5	2	3
O=C(CSc1ccc(F)cc1)NC(=O)NCc1ccccc1	28*	-6	5	8	6
Cc1cc(NCCN2CCOCC2)n2nc(C)c(-c3ccc(Cl)cc3)c2n1	1	-9	3	5	28*
CN1CCN(C2=C(NS(=O)(=O)c3ccccc3)C(=O)c3ccccc3C2=O)CC1	2	.	7	8	2
Cc1cc(C)cc(NS(=O)(=O)c2ccc(NC(=O)C3CCCCC3C(=O)O)cc2)c1 (stereo unspecified)	-1	-3	-8	-3	28*
O=C(CN1CCN(S(=O)(=O)c2ccc(F)cc2)CC1)Nc1ccc(F)cc1F	8	.	-1	5	6
Cc1nc(SCc2ccc(Br)cc2)[nH]c(=O)c1C	74*	0	0	-18	34*
CC(C)(C)c1ccc(N/N=C(\C#N)S(=O)(=O)C(C)(C)C)cc1	14	-6	12	19	33*
O=C1NC(=O)/C(=C\c2ccccc2Oc2ccc(F)c(F)c2)S1	26*	-4	-11	-4	8
NC(=O)COC(=O)c1cccc(NS(=O)(=O)/C=C/c2ccccc2)c1	1	-9	4	-3	4
Cc1cc(C)c2c3c(oc2n1)C(=O)N(c1cccc(Cl)c1)CC(=O)N3	2	-1	-3	0	2
Cc1[nH]n2c(=O)cc(-c3ccc([N+](=O)[O-])cc3)nc2c1-c1ccccc1	19	5	13	21	33*
COc1cc(NS(=O)(=O)c2ccc(C)cc2)c2ncccc2c1	6	-5	7	9	7
CCOC(=O)c1sc(NC(=O)CSc2nnc(C)s2)c(C(=O)OCC)c1C	5	-8	0	-1	0
CCCCc1cc(=O)oc2cc(C)cc(OCC(=O)NC(Cc3ccc(Cl)cc3)C(=O)O)c12 (stereo unspecified)	30*	.	4	-1	6
COc1ccc(NC(=O)Nc2ccc(C(=O)N3CCOCC3)cc2)c(OC)c1	-3	0	4	-1	6
COc1ccc(CNC(=O)COC(=O)c2cc3ccccc3cc2O)cc1OC	0	.	3	3	3
O=C(Nc1ccccc1C(=O)NC(Cc1ccccc1)C(=O)NC1CCCCCC1)c1ccccc1 (stereo unspecified)	-1	1	-6	-5	-1
COc1[nH]c(/N=C/c2ccccc2)c(C#N)c1C#N	81*	0	82*	83*	6
SMILES	PAFAH1B2 FP inh	RBBP9 inh	PAFAH1B3 FP inh	PAFAH2 FP inh	pPAFAH FP inh
FC(F)(F)c1ccc2c(c1)NCC1CCCN21 (stereo unspecified)	1	-10	22	86*	27*
CCCc1cc(=O)[nH]c(SCC(=O)Nc2ccc([N+](=O)[O-])cc2C#N)n1	3	-4	8	-2	0
CCOc1ccc(NC(=O)NC(=O)N(C(C)C)S(C)(=O)=O)cc1	1	-6	1	1	8
CC1CCN(S(=O)(=O)c2ccc3c(c2)CCN3C(=O)CCC(=O)O)CC1	26*	-5	11	1	2
CC(C)c1ccc(/C=N/n2c(COc3ccccc3)n[nH]c2=S)cc1	29*	.	24	35*	10
CCN(CC)c1ccc(C=C2C(=O)OC3(CCCCC3)OC2=O)cc1	-7	-16	-5	-1	-14
N#C/C(=C\c1cccs1)c1nc2ccccc2[nH]1	3	-4	2	2	14
CCN(CC)c1ccc(N=Cc2ccc(N(CC)CC)cc2O)cc1	1	-2	4	-1	29*
COc1ccc(NS(=O)(=O)c2cccc(C(=O)NNC(=O)COc3ccccc3)c2)cc1	-3	.	3	-2	18
O=C(c1ccc2ccccc2n1)N1CCN(S(=O)(=O)c2ccc(Cl)cc2)CC1	28*	.	2	2	0
CCc1cc(C(=O)O)c(NC(=O)/C=C/c2ccc(OC)cc2)s1	20	-6	7	-2	17
COC/C=C/C1=CC2=CC(=O)C(C)(OC(=O)c3ccco3)C(=O)C2=CO1 (stereo unspecified)	.	.	.	.	53*
CCc1nnc(NC(=O)CSc2nnc(-c3ccc(NS(=O)(=O)c4ccccc4)cc3)o2)s1	-1	-2	3	9	10
CCOC(=O)c1c2c(n(-c3ccc(OC)cc3)c1C)C(=O)C(=O)c1ccccc1-2	31*	.	77*	56*	.
CC1CCC(C(=O)NC(C(=O)NCCc2ccc(S(N)(=O)=O)cc2)C(C)C)CC1 (stereo unspecified)	-5	.	5	-7	2
COc1ccc(C(=O)CCN2CCCCCC2)cc1	5	1	3	-8	0
Cc1cc(N)ccc1N1CCCC1	8	13	9	16	26*
COc1ccccc1C(=O)NC(CCSC)C(=O)OC(C)C(=O)NC1CC1 (stereo unspecified)	11	.	9	5	0
O=C(O)COc1ccc(Br)cc1C(c1c(C(=O)O)[nH]c2ccccc12)c1c(C(=O)O)[nH]c2ccccc12	53*	.	7	20	7
CC(C)(C)OC(=O)CNC(=O)c1[nH]cnc1C(=O)NCCCCCNC(=O)OC(C)(C)C	-2	.	1	-7	4
O=C(CCNS(=O)(=O)c1ccc(Br)cc1)NCCCSc1ccccc1	26*	.	1	6	7
N/C(=N\OC(=O)CCC1CCCCC1)c1ccc([N+](=O)[O-])cc1	25*	-9	2	20	9
Cc1noc(NS(=O)(=O)c2ccc(NC(=O)Nc3ccc(Cl)c(Cl)c3)cc2)c1C	14	-3	18	-19	25*
Cc1ccc(NCC(=O)N/N=C/c2cc(O)ccc2[N+](=O)[O-])cc1	.	5	.	.	30*
O=C(COc1cccnc1[N+](=O)[O-])Nc1c(Cl)cccc1Cl	3	.	-3	-2	5
COc1ccc(S(=O)(=O)NCCOc2ccc(Cl)cc2)cc1	20	.	9	-1	-2
